Data reported in ChEMBL document CHEMBL3352331, “Anti-respiratory syncytial virus prenylated dihydroquinolone derivatives from the gorgonian-derived fungus Aspergillus sp. XS-20090B15” (J Nat Prod, 2014).

What was measured:
[1] = Therapeutic index, ratio of TC50 for human Hep2 cells to IC50 for Respiratory syncytial virus; format: cell-based, HEp-2; details: read-out: TI
[2] = system: Respiratory syncytial virus; assay: Antiviral activity against Respiratory syncytial virus infected in human Hep2 cells assessed as inhibition of virus-induced cytopathic effect after 72 hrs by XTT assay; format: functional, organism-based; details: HEp-2, 72 h
Procedure, shortened: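 RSV-induced cytopathic effect inhibition in Hep-2 (human laryngeal carcinoma) cells, run by an established CPE-inhibition procedure. Ribavirin served as the positive control. Values are the mean of three replicate determinations.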

[3] = Cytotoxicity against human Hep2 cells after 48 hrs; format: cell-based, HEp-2; details: read-out: TC50

Structure (SMILES) | selectivity ratio [1] | IC50 [2] [µM] | CC50 at 48 h [3] [µM]
CN[C@H](C(=O)O[C@@H]1CC[C@@](C)(/C=C/c2ccc3c(c2O)[C@@](O)(c2ccccc2)[C@H](OC)C(=O)N3)C[C@H]1C)C(C)C | 520 | 0.042 | 22
CO[C@@H]1C(=O)Nc2ccc(/C=C/[C@]3(C)CCC(=O)[C@H](C)C3)c(O)c2[C@@]1(O)c1ccccc1 | 4 | 6.6 | 27
NC(=O)c1ncn([C@@H]2O[C@H](CO)[C@@H](O)[C@H]2O)n1 [RIBAVIRIN] | > 150 | 20 | > 3000
CO[C@@H]1C(=O)Nc2ccc(/C=C/[C@]3(C)CCC(=O)[C@@H](C)C3)c(O)c2[C@@]1(O)c1ccccc1 [AFLAQUINOLONE A] | – | > 50 | –
CN[C@H](C(=O)O[C@@H]1CC[C@@](C)(/C=C/c2ccc3c(c2O)[C@@](O)(c2ccccc2)[C@H](OC)C(=O)N3)C[C@@H]1C)C(C)C | – | > 50 | –
